Reference: ChEMBL document CHEMBL2406930, “Synthesis and electrochemical and biological studies of novel coumarin-chalcone hybrid compounds” (J Med Chem, 2013)
The source made the active and inactive calls. The rule behind the calls is not given here.

Columns and labels:
[1] = Cytotoxicity against BAEC assessed as cell viability at 20 uM after 24 hrs by MTT assay; set-up: species or system Bos taurus; conditions: cattle, BAEC cells; read-out: Activity
Method in brief: (§1)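 BAEC seeded at 10^4–10^5 cells/mL were grown to 60–70% confluency and exposed to compound (10–50 µM) for 24 h. Medium was then replaced and MTT added for 2 h at 37 °C. Formazan was dissolved in DMSO and read at 570 nm. Viability was taken relative to solvent-only wells, n = 3, mean ± SEM.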

[2] = Cytotoxicity against BAEC assessed as cell viability at 50 uM after 24 hrs by MTT assay; set-up: species or system Bos taurus; conditions: cattle, BAEC cells; read-out: Activity; method in brief: as §1
[3] = (§2) Cytoprotective activity against peroxynitrite-induced toxicity in BAEC assessed as cell viability at 20 uM after 24 hrs by MTT assay; type: functional; conditions: Bos taurus, read-out: Activity
Method in brief: (§3)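 Bovine aortic endothelial cells (BAEC) in DMEM with 10% FBS, endothelial growth supplement and no antibiotics were grown to 60–70% confluency. They were pretreated 24 h with compound at 10 or 20 µM, then washed twice with PBS. Insult was 1 mM H2O2 for 2 h, or 500 µM SIN-1 (peroxynitrite source) for 4 h. Viability was read by MTT reduction, formazan in DMSO, A570.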

[4] = Antioxidant activity assessed as trolox equivalents of peroxyl radical scavenging activity at 0.3 to 2 uM preincubated for 15 mins by ORAC assay relative to control; type: functional
Method in brief: (§4)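 Peroxyl radical scavenging by ORAC-FL in 75 mM sodium phosphate buffer (pH 7.4) at 37 °C. Fluorescein was 70 nM final. Compounds in methanol were tested at 0.3–2 µM for monohydroxy and 0.5–7 µM for dihydroxy derivatives, preincubated 15 min, then AAPH was added (18 mM final). Fluorescence (ex 485, em 528 nm) was read each minute for 120 min. Net AUC minus methanol blank was referenced to Trolox (0.5–2.5 µM).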

[5] = Cytotoxicity against BAEC assessed as cell viability at 10 uM after 24 hrs by MTT assay; set-up: species or system Bos taurus; conditions: cattle, BAEC cells; read-out: Activity; method in brief: as §1
[6] = Antioxidant activity assessed as hydroxyl radical scavenging activity at 4 mM after 5 mins by ESR spectroscopy analysis
[7] = (§5) Cytoprotective activity against H2O2-induced toxicity in BAEC assessed as cell viability at 10 uM after 24 hrs by MTT assay; type: functional; conditions: Bos taurus, read-out: Activity; method in brief: as §3
BAEC [8] = assay: as §2; type: functional; conditions: Bos taurus; method in brief: as §3
[9] = Antioxidant activity assessed as peroxyl radical scavenging activity by ORAC assay relative to trolox; type: functional
Method in brief: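 Fluorescein-based ORAC in 75 mM sodium phosphate buffer pH 7.4 with FL 70 nM (final). Compounds in methanol at 0.3–2 µM (monohydroxy) or 0.5–7 µM (dihydroxy) preincubated 15 min at 37 °C, then AAPH 18 mM (final) added. Fluorescence (ex 485, em 528 nm) read every 1 min for 120 min. Net AUC minus methanol blank, expressed against Trolox calibration (0.5–2.5 µM).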

BAEC [10] = assay: as §5; type: functional; conditions: Bos taurus; method in brief: as §3
[11] = Antioxidant activity assessed as trolox equivalents of peroxyl radical scavenging activity at 0.7 to 7 uM preincubated for 15 mins by ORAC assay relative to control; type: functional; conditions: 0.5 to 7 uM; in the assay text read “0.5 to 7 uM” for “0.7 to 7 uM”; method in brief: as §4

Row | SMILES | viability at 24 h, 20 µM [1] | viability at 24 h, 50 µM [2] | viability at 20 µM [3] | Ratio [4] | viability at 24 h, 10 µM [5] | Activity [6] | viability at 10 µM [7] | Activity (BAEC [8]) | Ratio [9] | Activity (BAEC [10]) | Ratio [11]
1 | O=C(c1ccc(O)cc1)c1cc2cc(O)ccc2oc1=O | 94% | 93% | 90% | 14.1 | 68% | 58% |  |  |  |  | 
2 | O=C(c1ccc(O)cc1)c1cc2ccccc2oc1=O | 60% | 44% |  | 9.2 | 76% | 26% |  |  |  |  | 
3 | O=C(c1ccccc1)c1cc2cc(O)ccc2oc1=O | 95% | 86% |  | 11.5 | 88% | 39% | 40% | inactive |  |  | 
4 | O=C(c1ccc(O)cc1)c1cc2cc(Br)ccc2oc1=O | 93% | 104% | 90% | 9.5 | 95% | 28% |  |  |  |  | 
5 | Cc1cccc2cc(C(=O)c3ccc(O)cc3)c(=O)oc12 | 82% | 101% | 90% | 10.9 | 87% | 45% | 40% |  |  |  | 
6 | O=C(c1ccc(O)c(O)c1)c1cc2cccc(O)c2oc1=O | 68% | 63% |  | 8.1 | 49% | 75% |  |  |  |  | 
7 | O=C(c1ccc(O)c(O)c1)c1cc2cc(Br)cc(O)c2oc1=O | 23% | 71% |  | 8.8 | 64% | 100% |  |  |  |  | 
8 | Cc1c(C)c2c(c(C)c1O)CCC(C)(C(=O)O)O2 (stereo not drawn) |  |  |  | 1 |  | 31% |  |  |  |  | 
9 | Oc1cc(O)c2c(c1)OC(c1ccc(O)c(O)c1)C(O)C2 (stereo not drawn) |  |  |  |  |  |  |  |  | 6.8 |  | 
10 | O=C(c1ccccc1)c1cc2cc(Br)cc(O)c2oc1=O | 101% | 93% | 90% | 8.3 | 96% | 65% |  |  |  |  | 
11 | O=c1c(O)c(-c2ccc(O)c(O)c2)oc2cc(O)cc(O)c12 |  |  |  |  |  |  |  |  | 7.3 |  | 
12 | O=C(c1ccc(O)c(O)c1)c1cc2cc(Br)ccc2oc1=O | 100% | 92% |  |  | 102% | 100% |  | inactive |  | inactive | 13
